For one experiment, the system named is HL-60. Nature of the experiment: Antiproliferative activity against human HL60 cells assessed as reduction in cell viability at 2.5 uM incubated for 72 hrs by cell titer glo assay. The class given is functional, cell-based. The essentials: (§1)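 Cells seeded and held 24 h at 37 °C, 5% CO2, then exposed to compound at a single 2.5 μM for 72 h under the same conditions. Viability was read by CellTiter-Glo luminescence after 10 min shaking and 2 min signal stabilisation at room temperature. Percent inhibition is the mean of three independent experiments.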

Another experiment deals with Raji. Description: Antiproliferative activity against human Raji cells assessed as reduction in cell viability at 2.5 uM incubated for 72 hrs by cell titer glo assay. The class given is functional, cell-based. The essentials:
as §1

Experiment [1] concerns THP-1. Nature of the experiment: Antiproliferative activity against human THP1 cells assessed as reduction in cell viability at 2.5 uM incubated for 72 hrs by cell titer glo assay. The class given is functional, cell-based. Summed up: as §1
In experiment [2] the target is T1, Bromodomain-containing protein 4 (Homo sapiens, UniProt O60885).
The subject of experiment [3] is THP-1. Description: Antiproliferative activity against human THP1 cells assessed as reduction in cell viability incubated for 72 hrs by cell titer glo assay. The class given is functional, cell-based. Particulars: THP-1, 72 h. Summed up:
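THP-1 cells were seeded and held 24 h at 37 °C, 5% CO2, then given serially diluted compound in medium for 72 h. Proliferation was read by CellTiter-Glo luminescence. IC50 was fitted from the dose-response and reported as mean ± SD of three independent assays.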

Experiment [4] concerns the target T1, Bromodomain-containing protein 4. Particulars: at 500 nM.
Experiment [5] shares this target. The source holds these as a separate data set.
Experiment [6] has as its target T2, Protein cereblon/Bromodomain-containing protein 4 (Homo sapiens) (UniProt O60885+Q96SW2). Nature of the experiment: Protac activity at CRBN/BRD4 in human THP1 cells assessed as decrease in c-Myc suppression at 1 uM incubated for 3 hrs by Western blot analysis. Particulars: THP-1. The class given is cell-based. Summed up: (§2)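 THP-1 cells were plated at 2×10^6 cells/well and treated for 3 h. Lysis was in RIPA buffer with protease inhibitors. 30 μg of lysate per lane was run on SDS-PAGE and blotted to PVDF. Membranes were probed with antibodies to BRD4 and c-Myc, with GAPDH as loading control.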

Experiment [7] deals with T2, Protein cereblon/Bromodomain-containing protein 4 (Homo sapiens). Nature of the experiment: Protac activity at CRBN/BRD4 in human THP1 cells assessed as increase in BRD4 degradation at 3 uM incubated for 3 hrs by Western blot analysis. The class given is cell-based. Particulars: THP-1. Summed up:
as §2

Molecules are shown by their SMILES. Active and inactive are the calls of the source. The rule behind the calls is not given here.

T2 sequence (Q96SW2 whole entry, looked up, other chains not shown): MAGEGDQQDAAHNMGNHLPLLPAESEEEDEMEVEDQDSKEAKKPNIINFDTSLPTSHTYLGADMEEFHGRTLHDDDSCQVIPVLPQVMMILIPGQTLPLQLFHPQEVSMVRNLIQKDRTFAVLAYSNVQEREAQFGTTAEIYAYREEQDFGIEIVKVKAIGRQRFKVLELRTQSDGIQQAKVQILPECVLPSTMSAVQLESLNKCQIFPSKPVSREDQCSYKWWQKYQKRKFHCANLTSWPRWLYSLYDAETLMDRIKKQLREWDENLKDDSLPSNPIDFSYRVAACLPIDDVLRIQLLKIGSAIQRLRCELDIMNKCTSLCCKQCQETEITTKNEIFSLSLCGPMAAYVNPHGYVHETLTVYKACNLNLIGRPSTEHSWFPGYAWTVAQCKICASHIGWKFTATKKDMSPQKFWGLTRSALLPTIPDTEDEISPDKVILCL

In the case of `Cc1sc2c(c1C)C(c1ccc(Cl)cc1)=N[C@@H](CC(=O)OC(C)(C)C)c1nnc(C)n1-2`, the inhibition result in the experiment on HL-60, in the experiment on Raji and in the experiment on THP-1 [1] was “Active” in each case.

As for `Cc1noc(C)c1-c1ccc2c(c1)C(c1ccccc1)N(Cc1cn(CCOCC(=O)Nc3cccc4c3CN(C3CCC(=O)NC3=O)C4=O)nn1)C(=O)N2C` (stereo unspecified), the IC50 was determined as 14.2 nM in experiment [2] and 1830 nM in the experiment with THP-1 [3]. For the same molecule, the inhibition result with HL-60, in the experiment with Raji and in the experiment with THP-1 [1] was “Active” in each case. The same molecule returned an inhibition in experiment [4] of 99%.

Turning to `Cc1noc(C)c1-c1ccc2c(c1)C(c1ccccc1)N(CC(=O)NCCCC(=O)Nc1cccc3c1CN(C1CCC(=O)NC1=O)C3=O)C(=O)N2C` (stereo unspecified), the IC50 in experiment [2] stood at 138 nM. The inhibition in experiment [4] is 89%.

Turning to `Cc1noc(C)c1-c1ccc2c(c1)C(c1ccccc1)N(Cc1cn(CCOCCOCCOCCOCC(=O)Nc3cccc4c3CN(C3CCC(=O)NC3=O)C4=O)nn1)C(=O)N2C` (stereo unspecified), it took 22.6 nM to reach half-maximal inhibition in [2] (IC50). Besides, the inhibition result in the experiment with HL-60, in the experiment on Raji and with THP-1 [1] was “Active” throughout. The inhibition in experiment [4] came out at 100%.

In [5], `Cc1noc(C)c1-c1ccc2c(c1)C(c1ccccc1)N(C)C(=O)N2` (stereo unspecified) returned an IC50 of 44 nM.

Regarding `Cc1noc(C)c1-c1ccc2c(c1)C(c1ccccc1)N(Cc1cn(CCOCCOCCOCC(=O)Nc3cccc4c3CN(C3CCC(=O)NC3=O)C4=O)nn1)C(=O)N2C` (stereo unspecified), half-maximal inhibition in [2] (IC50) required 22.1 nM. Moreover, the inhibition entry in the experiment with HL-60, in the experiment on Raji and with THP-1 [1] was “Active” in each case. In [4], this molecule came in with an inhibition of 100%.

On to `Cc1noc(C)c1-c1ccc2c(c1)C(c1ccccc1)N(CC(=O)NCCCCCC(=O)Nc1cccc3c1CN(C1CCC(=O)NC1=O)C3=O)C(=O)N2C` (stereo unspecified), for which the IC50 in experiment [2] worked out at 99.1 nM. For the same molecule, the inhibition in experiment [4] stood at 98%.

As for `Cc1noc(C)c1-c1ccc2c(c1)C(c1ccccc1)N(CC(=O)NCCCCCCC(=O)Nc1cccc3c1CN(C1CCC(=O)NC1=O)C3=O)C(=O)N2C` (stereo unspecified), inhibition in [2] was half-maximal at 80.6 nM (IC50). Further, the inhibition in [4] was determined as 100%.

Take `Cc1noc(C)c1-c1ccc2c(c1)C(c1ccccc1)N(Cc1cn(CCOCCOCCOCC(=O)Nc3cccc4c3C(=O)N(C3CCC(=O)NC3=O)C4=O)nn1)C(=O)N2C` (stereo unspecified): the values for the IC50 (in [2]; in the experiment with THP-1 [3]) were 68.5 nM and 1750 nM, respectively. In addition, the inhibition result in the experiment on HL-60, with Raji and in the experiment with THP-1 [1] was “Active” in each case. Besides, in [4], the inhibition came out at 86%.

In the case of `Cc1noc(C)c1-c1ccc2c(c1)C(c1ccccc1)N(Cc1cn(CCOCCOCC(=O)Nc3cccc4c3CN(C3CCC(=O)NC3=O)C4=O)nn1)C(=O)N2C` (stereo unspecified), the IC50 in experiment [2] stood at 15.4 nM. For the same molecule, the inhibition result in the experiment on HL-60, in the experiment with Raji and with THP-1 [1] was “Active” each time. This molecule registered an inhibition in experiment [4] of 100%.

Consider `Cc1noc(C)c1-c1ccc2c(c1)C(c1ccccc1)N(Cc1cn(CCOCCOCC(=O)Nc3cccc4c3C(=O)N(C3CCC(=O)NC3=O)C4=O)nn1)C(=O)N2C` (stereo unspecified), for which the results for the IC50 (in [2]; in the experiment with THP-1 [3]) were 67.7 nM and 1660 nM, respectively. In addition, the inhibition result with HL-60, with Raji and with THP-1 [1] was “Active” each time. Moreover, the inhibition in [4] turned out to be 93%.

In the case of `Cc1noc(C)c1-c1ccc2c(c1)C(c1ccccc1)N(Cc1cn(CCOCCOCCOCCOCC(=O)Nc3cccc4c3C(=O)N(C3CCC(=O)NC3=O)C4=O)nn1)C(=O)N2C` (stereo unspecified), the IC50 in experiment [2] is 173 nM. Moreover, the inhibition in experiment [4] was 60%.

`Cc1noc(C)c1-c1ccc2c(c1)C(c1ccccc1)N(CC(=O)NCCCCC(=O)Nc1cccc3c1CN(C1CCC(=O)NC1=O)C3=O)C(=O)N2C` (stereo unspecified): in [2], half-maximal inhibition (IC50) was put at 134 nM. Moreover, the inhibition in experiment [4] was 91%.

On to `Cc1noc(C)c1-c1ccc2c(c1)C(c1ccccc1)N(CCCCCCC(=O)Nc1cccc3c1CN(C1CCC(=O)NC1=O)C3=O)C(=O)N2C` (stereo unspecified), for which half-maximal inhibition in [2] (IC50) was put at 118 nM. In addition, the inhibition in experiment [4] turned out to be 96%.

On to `Cc1noc(C)c1-c1ccc2c(c1)C(c1ccccc1)N(CC(=O)NCCCCCCCC(=O)Nc1cccc3c1CN(C1CCC(=O)NC1=O)C3=O)C(=O)N2C` (stereo unspecified), for which the IC50 in [2] is 68.3 nM. In addition, the inhibition in experiment [4] came to 96%.

With `Cc1noc(C)c1-c1ccc2c(c1)C(c1ccccc1)N(Cc1cn(CCOCC(=O)Nc3cccc4c3C(=O)N(C3CCC(=O)NC3=O)C4=O)nn1)C(=O)N2C` (stereo unspecified), the IC50 turned out to be 41.8 nM in experiment [2] and 810 nM in the experiment on THP-1 [3]. Besides, the inhibition result in the experiment on HL-60, in the experiment on Raji and with THP-1 [1] was “Active” throughout. Moreover, the result in experiment [6] was Active. Further, the inhibition in experiment [4] amounted to 99%.

With `Cc1noc(C)c1-c1ccc2c(c1)C(c1ccccc1)N(CCCCC(=O)Nc1cccc3c1CN(C1CCC(=O)NC1=O)C3=O)C(=O)N2C` (stereo unspecified), the IC50 in experiment [2] stood at 144 nM. In experiment [4], this molecule came in with an inhibition of 90%.

The molecule `Cc1noc(C)c1-c1ccc2c(c1)C(c1ccccc1)N(CCCCCC(=O)Nc1cccc3c1CN(C1CCC(=O)NC1=O)C3=O)C(=O)N2C` (stereo unspecified) showed an IC50 in experiment [2] of 135 nM. The molecule also came in with an inhibition in experiment [4] of 93%.

For the molecule `Cc1noc(C)c1-c1ccc2c(c1)C(c1ccccc1)N(CC(=O)NCCC(=O)Nc1cccc3c1CN(C1CCC(=O)NC1=O)C3=O)C(=O)N2C` (stereo unspecified), in experiment [2], half-maximal inhibition (IC50) required 132 nM. Further, in experiment [4], the inhibition turned out to be 94%.

As to `Cc1noc(C)c1-c1ccc2c(c1)C(c1ccccc1)NC(=O)N2C` (stereo unspecified), the IC50 worked out at 46.4 nM in experiment [2] and 3260 nM in the experiment on THP-1 [3]. Moreover, the inhibition result with HL-60, in the experiment with Raji and with THP-1 [1] was “Active” each time. The outcome in [7] was inactive. This molecule yielded an inhibition in experiment [4] of 100%.

(Values after ChEMBL document CHEMBL4610005, “Discovery of a new class of PROTAC BRD4 degraders based on a dihydroquinazolinone derivative and lenalidomide/pomalidomide” (Bioorg Med Chem, 2020).)
